The list is not random: actives were taken first. Their share in the collection is about 4.5%.
TAAR1 antag – human TAAR1 antagonism; Q96RJ0; CHO RD-HGA16 TAAR1, Fluo-8 calcium fluorescence, antagonist; inhibition, % at 3 µM; hit rate 1.5% among 360,000; AID 624466;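 active means inhibition above a per-plate cutoff, the mean inhibition of test compounds on that plate plus 3 SD, cut at about 49% in these data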
Target sequence (Q96RJ0 whole entry, looked up): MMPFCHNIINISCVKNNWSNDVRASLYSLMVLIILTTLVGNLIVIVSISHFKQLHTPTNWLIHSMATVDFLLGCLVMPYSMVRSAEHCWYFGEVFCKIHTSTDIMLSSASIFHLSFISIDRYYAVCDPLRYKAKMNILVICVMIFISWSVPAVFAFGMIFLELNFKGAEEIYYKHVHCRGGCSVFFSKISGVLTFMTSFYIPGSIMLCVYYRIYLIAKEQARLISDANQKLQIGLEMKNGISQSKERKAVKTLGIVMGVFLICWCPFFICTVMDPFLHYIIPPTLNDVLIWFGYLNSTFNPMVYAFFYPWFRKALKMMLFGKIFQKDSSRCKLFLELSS
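System: RD-HGA16 CHO cells with stable hTAAR1 and Gα16 | Probe or stimulus: EC80 β-phenethylamine stimulus | Dosing: 3 µM, single point | Times: Dye loading 75 min at 37 °C, then 30 min room temperature | Measured by: Fluo-8 calcium-sensitive fluorescence | Read-out basis: % inhibition of agonist calcium response | Replicates: n of 1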
TAAR1 ag – agonists of human TAAR1 | Q96RJ0 | CHO RD-HGA16 TAAR1, Fluo-8 calcium fluorescence; vehicle wells 0%, saturating PEA agonist 100% | activation, % at 3 µM | hit rate 0.99% among 360,000;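 active means activation above the mean activation of all test compounds in the run plus 3 SD, cut at about 38% in these data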
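System: CHO RD-HGA16 cells carrying human TAAR1 plus Gα16; Incubation: 17-24 h seeding, 75 min 37 °C dye, 30 min RT; Measured by: Fluo-8 fluorescence, 5 s baseline then 140 s kinetic read; Control set: DMSO and PEA EC100; Replication: single well for each compound.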
OX1R antag-1 – blocks the human orexin 1 receptor; OX1R-expressing cells, FRET antagonist read-out; O43613; hit rate 1.8% among 330,000; AID 485270; inhibition, % at 6.6 µM; in the data active means inhibition mostly above about 38%, no sharp cut-off; inactive means mostly below about 40%
GPR7 antagonist – antagonists of human GPR7 (neuropeptides B/W receptor 1); hit rate 1.1% among 290,000; inhibition, % at 4.4 µM; GPR7-expressing cells, fluorescence antagonist assay; P48145; in the data active means inhibition above about 16%, passing the limit was not always enough;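 further: cells stimulated with the agonist NPW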
Target sequence (P48145 whole entry, looked up): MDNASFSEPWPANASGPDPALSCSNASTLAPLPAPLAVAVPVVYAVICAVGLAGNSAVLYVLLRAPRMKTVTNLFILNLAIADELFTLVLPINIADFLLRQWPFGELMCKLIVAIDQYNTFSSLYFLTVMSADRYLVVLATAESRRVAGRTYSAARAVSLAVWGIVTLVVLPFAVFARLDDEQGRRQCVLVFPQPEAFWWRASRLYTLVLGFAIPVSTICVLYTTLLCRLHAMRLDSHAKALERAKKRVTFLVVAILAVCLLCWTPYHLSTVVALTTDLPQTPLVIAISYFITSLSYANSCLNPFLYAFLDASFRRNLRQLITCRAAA
CHO parental Ca – counter-screen: ATP calcium response change in parental CHO cells | parental CHO-K1, ATP-induced calcium, Fluo-8 fluorescence | inhibition, % at 5.6 µM | hit rate 0.63% among 330,000;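 active means inhibition above that plate's mean sample inhibition plus 3 SD, cut at about 26% in these data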
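Assay system: parental CHO cells; Read-out basis: percent inhibition of ATP-evoked calcium rise, normalized to controls; Benchmarks: ATP and no-ATP DMSO wells; Compound dosing: single nominal dose of 5.6 µM per compound; Signal: Fluo-8 calcium dye fluorescence; Also added: ATP as calcium-mobilizing challenge; Repeats: singlicate.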
OX1R antag-2 – antagonists of human orexin 1 receptor. hit rate 0.43% among 330,000. O43613. AID 434989. CHO/OX1R cells, Fluo-8 calcium fluorescence, orexin A. inhibition, % at 5 µM;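 active means inhibition above its plate's threshold, mean inhibition of all tested compounds on the plate plus 3 SD, cut at about 37% in these data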
A number is an active result.

How did CCN(Cc1ccccc1)C(=O)c1cc(-c2ccc(OC)c(OC)c2)nc2ccccc12 do in these assays?
TAAR1 antag: 67; TAAR1 ag: inactive; OX1R antag-1: inactive; GPR7 antagonist: inactive; CHO parental Ca: inactive; OX1R antag-2: inactive

Results for C[C@H]1CN(S(=O)(=O)C(C)(C)C)[C@@H](CCO)/C1=C\CCO ?
TAAR1 antag: inactive; TAAR1 ag: inactive

What do the screens show for `CCOC(=O)C1=C(CC)Nc2ccccc2N=C1NC(=O)CCNC(C)=O`?
TAAR1 antag: inactive; TAAR1 ag: inactive; OX1R antag-1: inactive; GPR7 antagonist: inactive; CHO parental Ca: inactive; OX1R antag-2: inactive

How did O=C(CC1SC(=O)N(Cc2cccc3ccccc23)C1=O)Nc1nccs1 (centres undefined) do in these assays?
TAAR1 antag: inactive; TAAR1 ag: inactive; OX1R antag-1: 62; GPR7 antagonist: inactive; CHO parental Ca: inactive; OX1R antag-2: inactive

What do the screens show for `CC(=O)N1CCN(c2ccc(NCc3ccc(-c4cccc(Cl)c4)o3)cc2)CC1`?
OX1R antag-1: inactive; CHO parental Ca: inactive; OX1R antag-2: inactive

What do the screens show for `COc1ccccc1NC(=O)Nc1nc(C(N)CCc2ccccc2)cs1` (centres undefined)?
TAAR1 antag: inactive; TAAR1 ag: inactive

What do the screens show for `CCOC(=O)CCc1nc2ccccc2[nH]1`?
TAAR1 antag: inactive; TAAR1 ag: inactive; OX1R antag-1: inactive; GPR7 antagonist: inactive; CHO parental Ca: inactive; OX1R antag-2: inactive

How did CCOC(=O)C1=CCN(S(=O)(=O)c2ccc(Br)cc2)C1c1cccc(F)c1 (centres undefined) do in these assays?
TAAR1 antag: inactive; TAAR1 ag: inactive

How did O=C(Nc1ccccc1C(=O)N1CCN(c2ccccc2)CC1)c1ccco1 do in these assays?
TAAR1 antag: inactive; TAAR1 ag: inactive; OX1R antag-1: 51.1; GPR7 antagonist: inactive; CHO parental Ca: inactive; OX1R antag-2: inactive

What do the screens show for `CC(=O)c1cccc(NC(=O)CCNS(=O)(=O)c2cccc3nsnc23)c1`?
TAAR1 antag: inactive; TAAR1 ag: inactive; OX1R antag-1: 58; GPR7 antagonist: inactive; CHO parental Ca: inactive; OX1R antag-2: inactive

What do the screens show for `Cc1ccc(NC(=O)CSC2=NN3CCCC(=O)N=C3S2)cc1Cl`?
TAAR1 antag: inactive; TAAR1 ag: 42; OX1R antag-1: inactive; GPR7 antagonist: inactive; CHO parental Ca: inactive; OX1R antag-2: inactive

Results for c1ccc(-c2cc(-c3ccccc3)ncn2)cc1 ?
TAAR1 antag: inactive; TAAR1 ag: inactive; OX1R antag-1: inactive; CHO parental Ca: inactive; OX1R antag-2: inactive

What do the screens show for `C[C@H]1CCCCO[C@@H](CN(C)C(=O)NC2CCCCC2)[C@@H](C)CN([C@@H](C)CO)C(=O)c2cc(NC(=O)Cc3ccccc3)ccc2O1`?
TAAR1 antag: inactive; TAAR1 ag: inactive

What do the screens show for `COCCOC(=O)c1c(C)n(C)c2ccc(OC(=O)c3c(OC)cccc3OC)cc12`?
TAAR1 antag: 49; TAAR1 ag: inactive; OX1R antag-1: inactive; GPR7 antagonist: inactive; CHO parental Ca: inactive; OX1R antag-2: inactive

How did CC(NC(=O)C1CCN(Cc2ccc(Oc3ccccc3)cc2)CC1)c1cccc2ccccc12 (centres undefined) do in these assays?
TAAR1 antag: 49.1; TAAR1 ag: inactive

Results for COC(=O)c1cc2c(c3c4cc(F)ccc4n(S(=O)(=O)c4cccc(C)c4)c13)C(=O)N(C)C2 ?
TAAR1 antag: inactive; TAAR1 ag: inactive

Results for CCCNC(=O)COc1ccc(S(=O)(=O)Nc2ccc(C)cc2)cc1 ?
TAAR1 antag: inactive; TAAR1 ag: 39.6; OX1R antag-1: inactive; GPR7 antagonist: inactive; CHO parental Ca: inactive; OX1R antag-2: inactive

Results for COc1cc(/C=C2/SC(=S)N(Cc3ccccc3)C2=O)ccc1O ?
TAAR1 antag: inactive; TAAR1 ag: 44.4; OX1R antag-1: inactive; GPR7 antagonist: inactive; CHO parental Ca: 33.2; OX1R antag-2: inactive

Results for COc1ccc(C(C(=O)NC2CCCC2)n2c(-c3cccs3)nc3ccccc32)cc1 (centres undefined) ?
TAAR1 antag: inactive; TAAR1 ag: inactive

Results for CN(C)C(=O)C(=O)c1cccn1-c1cccc(Cl)c1C#N ?
TAAR1 antag: inactive; TAAR1 ag: inactive; OX1R antag-1: inactive; GPR7 antagonist: inactive; CHO parental Ca: inactive; OX1R antag-2: inactive

How did CC(=O)c1cccc(NC(=O)c2ccc(NC(=O)CCS(=O)(=O)c3cccs3)cc2)c1 do in these assays?
TAAR1 antag: 51.5; TAAR1 ag: inactive; OX1R antag-1: inactive; GPR7 antagonist: inactive; CHO parental Ca: inactive; OX1R antag-2: inactive

How did CN(C)Cc1csc(Nc2ccc(C(=O)c3ccccc3)cc2)n1 do in these assays?
TAAR1 antag: inactive; TAAR1 ag: inactive

What do the screens show for `COc1ccc(C2NCCc3c2[nH]c2ccccc32)cc1COc1ccc(F)cc1` (centres undefined)?
TAAR1 antag: inactive; TAAR1 ag: 48.8; OX1R antag-1: inactive; GPR7 antagonist: 46.4; CHO parental Ca: 31.9; OX1R antag-2: inactive

Results for CCCCNC(=O)C1(C)CCCCN1Cc1ccc(OCc2ccccc2)cc1 (centres undefined) ?
TAAR1 antag: inactive; TAAR1 ag: inactive

Results for CC(=O)C1=C(C)N(Cc2ccc(F)cc2)C(=S)NC1c1cccc(Br)c1 (centres undefined) ?
TAAR1 antag: inactive; TAAR1 ag: inactive

What do the screens show for `OC(c1ccccc1)c1nc(-c2cccs2)cs1` (centres undefined)?
TAAR1 antag: inactive; TAAR1 ag: inactive

Results for O=C(C[C@H]1C/C=C\CC[C@H](Cc2ccc(F)cc2)C(=O)O[C@@H](c2ccccc2)CNC1=O)N[C@H](CO)Cc1ccccc1 ?
TAAR1 antag: 56; TAAR1 ag: 53; OX1R antag-1: inactive; CHO parental Ca: inactive; OX1R antag-2: inactive

What do the screens show for `Cc1cccc(-c2nc(CSCC(=O)N3CCN(c4ccccn4)CC3)c(C)o2)c1`?
TAAR1 antag: inactive; TAAR1 ag: inactive; OX1R antag-1: 44.7; GPR7 antagonist: inactive; CHO parental Ca: inactive; OX1R antag-2: inactive

What do the screens show for `O=C(CCN1C(=O)/C(=C\c2ccccc2)SC1=S)NNC(=O)c1cccnc1`?
TAAR1 antag: 54; TAAR1 ag: inactive; OX1R antag-1: inactive; GPR7 antagonist: inactive; CHO parental Ca: inactive; OX1R antag-2: inactive

What do the screens show for `O=C(CNC(=O)c1cccs1)N=Nc1c(O)[nH]c2ccc([N+](=O)[O-])cc12`?
TAAR1 antag: inactive; TAAR1 ag: inactive; OX1R antag-1: 41; GPR7 antagonist: inactive; CHO parental Ca: inactive; OX1R antag-2: inactive

Results for O=C(c1ccc([N+](=O)[O-])s1)N1CCN(c2ccccc2)CC1 ?
TAAR1 antag: inactive; TAAR1 ag: inactive; OX1R antag-1: 54; GPR7 antagonist: inactive; CHO parental Ca: inactive; OX1R antag-2: inactive

Results for Cc1noc(C)c1S(=O)(=O)N(CC(=O)NCc1ccc2c(c1)OCO2)c1ccc(C(C)C)cc1 ?
TAAR1 antag: inactive; TAAR1 ag: inactive; OX1R antag-1: inactive; GPR7 antagonist: inactive; CHO parental Ca: inactive; OX1R antag-2: inactive
